# Bfl-1 A1 inh = inhibitors of the anti-apoptotic protein A1, read as caspase activation; MEF A1-2A-BIM cells, Caspase-Glo 3/7 luminescence, 3 h; percent of clofoctol response, vehicle zero; caspase activation, % (no concentration beside the values); hit rate 0.066% among 330,000;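 active means over half of replicate activation scores above 10%, or exactly half above 10 with the replicate mean above 10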
# CHOP inh = inhibitors of CHOP induction in ER stress response; CHO-K1 CHOP-promoter luciferase, tunicamycin-induced, 15-18 h; hit rate 3.8% among 220,000; inhibition, % at 10 µM;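 active means compounds that reduced the stress-induced luciferase reporter signal by more than about 70% of percent inhibition, limit read from the data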;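 further: 0% = tunicamycin plus vehicle and 100% = wells without tunicamycin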
# UPR XBP1 act = activators of adaptive arm of unfolded protein response (XBP1); CHO-XBP1 luciferase reporter, IRE1-XBP1 UPR activation, luminescence; percent of tunicamycin response, DMSO as zero; activation, % at 20 µM; hit rate 0.33% among 330,000; AID 463104;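 active means versus positive control, 20 µM dose yields 30% or more activation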;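 further: 100% = tunicamycin at 10 µg/mL and 0% = DMSO only wells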
#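 Assay system: IRE1-XBP1 luciferase reporter CHO line. Input: 1000 cells/well. Buffer or medium: F12 with 10% serum. Doses: 20 µM, 1% DMSO. Times: overnight seeding at 37 °C, 6 h compound treatment at 37 °C. Technique: Steady-Glo luciferase glow luminescence, 10 min after reagent addition.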
# CHOP UPR activ = activators of apoptotic arm of unfolded protein response (CHOP); CHO-CHOP luciferase reporter, UPR activation, luminescence; percent of tunicamycin response over DMSO baseline; activation, % at 10 µM; hit rate 0.34% among 330,000;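 active means at 10 µM dose, activation of 40% or more, normalized to positive control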;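 further: 100% = tunicamycin at 10 µg/mL and 0% = DMSO alone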
#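 Material: CHO-CHOP cells, stable luciferase reporter of PERK-eIF2a-CHOP signalling; quantity: 500 reporter cells seeded per well; buffer or medium: F12 medium containing 10% fetal bovine serum; compound: one dose, 10 µM in 0.5% DMSO; incubation: 6 h compound treatment, 37 °C; measured by: Steady-Glo luciferase luminescence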
# CHOP confirm = confirmation of CHOP induction inhibitors; hit rate 45% among 2,100; shares compounds with CHOP inh; AID 504437; CHO-CHOP promoter luciferase reporter, tunicamycin-induced, luminescence; inhibition, % at 10 µM;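 active means mean of three repeat readings of reporter signal inhibition above a set limit, cut at about 70% in these data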;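 further: 0% = tunicamycin plus vehicle and 100% = wells lacking tunicamycin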
# * marks the source's active call; other numbers are inactive results; . = no result given. The entries come from a sample that favours hits as a whole.
SMILES,Bfl-1 A1 inh,CHOP inh,UPR XBP1 act,CHOP UPR activ,CHOP confirm
CCOC(=O)C1=C(C)NC2=C(C(=O)CCC2)C1c1cccnc1 (stereo not given),1.1,4.7,-1.5,1.4,.
COC(=O)c1c(NC(=O)Nc2ccc(Cl)cc2)sc(C)c1C,-0.2,99.8*,2.6,0.2,99.3*
O=C(O)CCCCCCCCCCP(=O)(c1ccccc1)c1ccccc1,-0.3,8.9,-2.7,-1.8,.
Cc1cc(Cl)n2c(nc3ccccc32)c1C#N,.,108.2*,.,.,132.9*
CC1CCCC(NC(=O)COC(=O)/C=C/c2ccc3c(c2)OCO3)C1C (stereo not given),0.7,97.9*,-1.4,1.2,96.0*
NC(=O)CC(NC(=O)Cc1cccc2ccccc12)c1ccc(NCc2ccccc2)c([N+](=O)[O-])c1 (stereo not given),0.0,101.0*,0.4,1.4,91.4*
O=S(=O)(Nc1cc(Sc2cccc3cccnc23)c(O)c2ccccc12)c1ccc(F)cc1,0.4,106.9*,.,.,107.7*
Cc1ccc(S(=O)(=O)N2CCC[C@H]2C(=O)OCc2cc(=O)oc3cc(C)ccc23)cc1,.,.,0.2,1.7,.
CCNc1nc(Oc2c(Cl)cccc2Cl)cc(C(F)(F)F)n1,-1.2,97.5*,-0.8,-0.5,101.5*
CC1(C)C(=O)Nc2ccccc2N1C(=O)COc1ccccc1C#N,-0.4,.,-3.5,-2.8,.
CCC(=O)Nc1nc2ccc([N+](=O)[O-])cc2s1,-1.8,9.1,-1.5,5.4,.
Cc1ccc(NC(=O)C(=O)Nc2ccc(C)cn2)nc1,-0.1,-27.9,1.0,3.8,.
Cc1ccc(Cl)cc1NC1=C/C(=N\S(=O)(=O)c2cccs2)c2ccccc2C1=O,0.6,109.1*,-5.7,-5.7,115.8*
COc1ccc(S(=O)(=O)N2CCCC2CNC(=O)C(=O)NCc2ccco2)cc1 (stereo not given),-1.0,.,-1.8,-0.2,.
CCOc1cc(C)c(-c2onc(C(F)(F)F)c2-c2csc(C)n2)c(O)c1,-0.5,104.9*,1.7,2.4,72.3*
NC(=S)n1[nH]c(-c2ccc([N+](=O)[O-])cc2)c(N=Nc2ccc(O)cc2)c1=O,0.9,106.7*,5.2,3.9,-20.5
Cc1nc2ccccn2c1-c1csc(Nc2cccc(O)c2)n1,.,0.8,.,.,.
Cc1cc(N2C(=O)C=CC2=O)c([N+](=O)[O-])cc1C,4.7,107.7*,-6.9,4.9,41.2
CN(Cc1ccco1)C(=O)c1ccc(S(=O)(=O)N2CCCCCC2)cc1,-0.4,.,-2.7,-1.0,.
CCOC(=O)C1CCN(C(=O)c2ccc(OCC(=O)Nc3cccc(C(F)(F)F)c3)c(OC)c2)CC1,0.4,.,-3.0,7.4,.
O=C(NCC1CCCO1)c1ccc2c(=O)n(Cc3cccc(Br)c3)c(=S)[nH]c2c1 (stereo not given),0.5,106.7*,4.8,-1.4,-13.9
CCc1ccc(C(=O)/C=C/c2ccc([N+](=O)[O-])o2)cc1,0.1,105.7*,-3.4,-2.3,139.8*
O=C(N/N=C/c1ccccn1)c1cc(-c2ccc3ccccc3c2)n[nH]1,-1.1,103.0*,2.8,1.6,114.5*
Cc1cccc(-c2noc(CCC(=O)Nc3ccccc3)n2)c1,-1.0,16.6,-1.9,-0.7,.
CN(C(=O)COC(=O)C1CCN(S(=O)(=O)c2c(Cl)cccc2Cl)CC1)C1CCCCC1,1.6,.,-4.3,1.8,.
SMILES,Bfl-1 A1 inh,CHOP inh,UPR XBP1 act,CHOP UPR activ,CHOP confirm
CCn1c(C)nc2cc(-c3nc4n(n3)Cc3ccccc3-4)ccc21,-11.1,.,-14.8,-12.4,138.5*
CCOc1cccc2c1OC1(C)CC2NC(=O)N1c1cccc(C(=O)NCc2ccccn2)c1 (stereo not given),0.4,.,-6.2,0.3,.
C/C(CCc1ccc2c(c1)OCO2)=N\N=C(/N)SC1CC(=O)N(c2ccc(Cl)cc2)C1=O (stereo not given),0.5,97.2*,-3.6,-0.7,2.0
Cc1ccc([C@@H]2CC=C(C(=O)O)[C@H](c3ccc(Cl)cc3)N2S(=O)(=O)c2ccccc2C)cc1,-0.4,.,0.0,8.8,.
O=C(Nc1ccc2oc(=O)ccc2c1)c1ccc(-c2cccc(Cl)c2)o1,-0.2,100.5*,3.5,0.7,16.5
c1ccc(-c2noc(CN3CCN(C(c4ccccc4)c4ccccc4)CC3)n2)cc1,0.5,40.3,-5.5,0.5,.
O=C(NCc1cc([N+](=O)[O-])ccc1O)c1cc(-c2ccncc2)nc2ccccc12,0.0,.,-2.3,-0.4,.
NC(N)=N/N=C/c1ccc(OCc2ccc(Cl)cc2)cc1,-0.1,107.2*,5.1,5.7,2.8
COc1cc(C(F)(F)F)ccc1C(=O)NCCc1ccco1,0.9,.,-3.7,6.3,.
O=S(=O)(N1CCOCC1)N1CCOCC1,0.7,.,-3.2,0.8,.
CC(OC(=O)c1oc2ccccc2c1COc1ccccc1)C(=O)NC(N)=O (stereo not given),-0.1,31.2,2.6,0.8,.
Cc1cc2ncn(/N=C/c3ccc4c(c3)OCO4)c2cc1C,0.3,96.3*,3.5,-0.5,66.5
CCN(C(=O)CN1CCN(c2cccc(C(F)(F)F)c2)CC1)c1c(N)n(Cc2ccccc2)c(=O)[nH]c1=O,0.1,12.4,-2.6,1.6,.
Cc1c(NS(=O)(=O)c2cccc(C(=O)N3CCC(C)CC3)c2)c(=O)n(-c2ccccc2)n1C,1.7,.,-3.6,0.3,.
COc1cc2nc(SCc3ccc(F)cc3)n(Cc3cccs3)c(=N)c2cc1OC,1.4,-0.4,-2.3,-0.2,.
COc1cc(-c2nc3ccc4ccccc4c3c3c2CCC3)cc(OC)c1O,-0.1,102.5*,-3.0,1.0,106.3*
CNc1nc(N/N=C/c2cc3c(cc2[N+](=O)[O-])OCO3)nc(Nc2ccccc2)n1,0.7,105.8*,7.6,2.0,24.9
Cc1nn(CC(=O)NCCCc2ccccc2)c(=O)c2cc3occc3n12,-0.3,.,-1.3,3.0,.
Oc1ccccc1-c1nc(/C=C/c2ccccc2)nn1-c1ccccc1,0.3,31.9,.,.,.
Cc1cc(N/N=C/c2ccc(O)cc2O)nc(-c2ccccc2O)n1,-1.2,101.2*,.,.,13.7
CC(=O)Nc1cc2c(cc1NC(=O)Cn1nc(-c3ccccc3)ccc1=O)OCCO2,0.4,.,-8.2,-2.0,.
Cc1ccc(C2CC2c2n[nH]c(=S)n2-c2ccc(Cl)cc2)cc1 (stereo not given),0.3,105.5*,0.5,-0.5,-2.1
O=C1N=C(N2C=CC(=C3C=CNC=C3)C=C2)/C(=C/N=NC(=O)c2ccccc2O)S1,0.1,.,-2.3,0.0,.
CC(C)(C)c1ccc(NC(=O)Nc2ccc(F)cc2)cc1,-0.1,102.6*,1.9,5.6,107.2*
O=C(CNC1CCCCCC1)Nc1ccccc1N1CCCCC1,-0.2,97.6*,0.0,-0.1,93.9*
COc1ccc(NS(=O)(=O)c2ccc(O)c(NC(=O)c3cc4c(C)nn(-c5ccc(F)cc5)c4s3)c2)cc1,0.3,108.2*,-3.0,9.1,114.8*
CC(/C=N/n1c(C2CCCCC2)n[nH]c1=S)=C\c1ccccc1,0.0,107.2*,1.8,-1.5,101.5*

# High-throughput results (PubChem BioAssay)
